From ChEMBL document CHEMBL3286377, “Microwave-assisted synthesis of C-8 aryl and heteroaryl inosines and determination of their inhibitory activities against Plasmodium falciparum purine nucleoside phosphorylase” (Eur J Med Chem, 2014)
Active and inactive are the calls of the source. The rule behind the calls is not given here.

Key:
Coxsackievirus B4 = test: Antiviral activity against Coxsackievirus B4 assessed as inhibition of virus-induced cytopathicity at 100 uM by cell-based assay; format: functional, organism-based
Summary of the method: (§1)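 Confluent HEL, Vero, HeLa or MDCK monolayers were infected with 100 CCID50 of virus in the presence of varying compound concentrations. Activity is expressed as EC50, the concentration that halves virus-induced cytopathicity.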

Human respirovirus 3 = test: Antiviral activity against Parainfluenza virus 3 assessed as inhibition of virus-induced cytopathicity at 100 uM by cell-based assay; format: functional, organism-based; summary of the method: as §1
Influenza A virus = test: Antiviral activity against Influenza A virus H1N1 assessed as inhibition of virus-induced cytopathicity at 100 uM by cell-based assay; format: functional, organism-based
Summary of the method: (§2)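 Inhibition of virus-induced cytopathicity in confluent cell monolayers (HEL, Vero, HeLa or MDCK cells), tested at varying compound concentrations with 100 µM the level assessed. Cytopathicity was scored once it was complete in untreated virus-infected controls. Activity is expressed as EC50, the concentration reducing virus-induced cytopathicity by 50%.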

Influenza A virus H3N2 = test: Antiviral activity against Influenza A virus H3N2 assessed as inhibition of virus-induced cytopathicity at 100 uM by cell-based assay; format: functional, organism-based; summary of the method: as §2
[1] = system: Mammalian orthoreovirus 1; test: Antiviral activity against Reovirus 1 assessed as inhibition of virus-induced cytopathicity at 100 uM by cell-based assay; format: functional; summary of the method: as §1
Sindbis virus = test: Antiviral activity against Sindbis virus assessed as inhibition of virus-induced cytopathicity at 100 uM by cell-based assay; format: functional, organism-based; summary of the method: as §1
Punta Toro virus = test: Antiviral activity against Punta Toro virus assessed as inhibition of virus-induced cytopathicity at 100 uM by cell-based assay; format: functional, organism-based; summary of the method: as §1
Influenza B virus = test: Antiviral activity against Influenza B virus assessed as inhibition of virus-induced cytopathicity at 100 uM by cell-based assay; format: functional, organism-based; summary of the method: as §2
CCRF-CEM = test: Cytotoxicity against human CEM cells up to 100 uM; format: cell-based
HEL = test: Cytotoxicity against HEL up to 100 uM; format: cell-based; conditions: human
HeLa = test: Cytotoxicity against human HeLa cells up to 100 uM; format: cell-based
Vero = test: Cytotoxicity against African green monkey Vero cells up to 100 uM; format: cell-based; conditions: chlorocebus sabaeus
MDCK = test: Cytotoxicity against MDCK cells up to 100 uM; format: cell-based, Canis lupus familiaris; conditions: dog
Plasmodium falciparum = test: Inhibition of Plasmodium falciparum PNP expressed in Escherichia coli BL21(DE3) using inosine as substrate at 200 uM by spectrophotometric analysis
[2] = Hydrolytic stability of the compound in citrate buffer at 50 uM at pH 5 up to 24 hrs by HPLC analysis; format: physicochemical; conditions: pH 5, 24 h
Summary of the method: (§3)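 A 5 mM DMSO stock was diluted to 50 µM final in phosphate (pH 7.4), citrate (pH 5.0) or trifluoroacetate (pH 1.2) buffer and incubated at 37 °C. Aliquots taken at 0, 0.5, 1, 4 and 24 h were analysed by reverse-phase HPLC. The mobile phase ran from 10 to 100% acetonitrile against water with 0.05% TFA over 20 min, at 1.0 mL/min.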

[3] = Hydrolytic stability of the compound in phosphate buffer at 50 uM at pH 7.4 up to 24 hrs by HPLC analysis; format: physicochemical; conditions: pH 7.4, 24 h; summary of the method: as §3
[4] = Half life of the compound in trifluoroacetate buffer at 50 uM at pH 1.2 by HPLC analysis; format: physicochemical; summary of the method: as §3
Human alphaherpesvirus 1 [5] = test: Antiviral activity against Herpes simplex virus type 1 KOS assessed as inhibition of virus-induced cytopathicity at 100 uM by cell-based assay; format: functional, organism-based; summary of the method: as §1
Human alphaherpesvirus 1 [6] = test: Antiviral activity against thymidine kinase-deficient ACV-resistant Herpes simplex virus type 1 KOS assessed as inhibition of virus-induced cytopathicity at 100 uM by cell-based assay; format: functional, organism-based
Summary of the method: (§4)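 Confluent HEL, Vero, HeLa or MDCK monolayers were infected with 100 CCID50 of virus in the presence of varying compound concentrations, with 100 µM the level assessed. Cytopathic effect was recorded once it was complete in untreated infected controls. EC50 is the concentration reducing virus-induced cytopathicity by 50%.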

Human alphaherpesvirus 2 [7] = test: Antiviral activity against Herpes simplex virus type 2 Lyons assessed as inhibition of virus-induced cytopathicity at 100 uM by cell-based assay; format: functional, organism-based; summary of the method: as §1
Human alphaherpesvirus 2 [8] = test: Antiviral activity against Herpes simplex virus type 2 G assessed as inhibition of virus-induced cytopathicity at 100 uM by cell-based assay; format: functional, organism-based; conditions: strain G; summary of the method: as §1
Vaccinia virus = test: Antiviral activity against Vaccinia virus Lederle assessed as inhibition of virus-induced cytopathicity at 100 uM by cell-based assay; format: functional, organism-based; conditions: Orthopoxvirus vaccinia; summary of the method: as §4
[9] = system: Respiratory syncytial virus; test: Antiviral activity against Respiratory syncytial virus Long assessed as inhibition of virus-induced cytopathicity at 100 uM by cell-based assay; format: functional, organism-based; summary of the method: as §1
[10] = system: Vesicular stomatitis virus; test: Antiviral activity against Vesicular stomatitis virus assessed as inhibition of virus-induced cytopathicity at 100 uM by cell-based assay; format: functional, organism-based; summary of the method: as §4

O=c1[nH]cnc2c1nc(-c1cccnc1)n2[C@@H]1O[C@H](CO)[C@@H](O)[C@H]1O
Activity (Coxsackievirus B4): inactive
Activity (Human respirovirus 3): inactive
Activity (Influenza A virus): inactive
Activity (Influenza A virus H3N2): inactive
Activity [1]: inactive
Activity (Sindbis virus): inactive
Activity (Punta Toro virus): inactive
Activity (Influenza B virus): inactive
Activity (CCRF-CEM): Non-toxic
Activity (HEL): Non-toxic
Activity (HeLa): Non-toxic
Activity (Vero): Non-toxic
Activity (MDCK): Non-toxic
inhibition (Plasmodium falciparum): inactive
Stability [2]: Stable
Stability [3]: Stable
half-life at 50 µM [4]: 900 min
Activity (Human alphaherpesvirus 1 [5]): inactive
Activity (Human alphaherpesvirus 1 [6]): inactive
Activity (Human alphaherpesvirus 2 [7]): inactive
Activity (Human alphaherpesvirus 2 [8]): inactive
Activity (Vaccinia virus): inactive
Activity [9]: inactive
Activity [10]: inactive
